Test results from ChEMBL document CHEMBL3098078, “Design, Synthesis, and Antiviral Evaluation of Chimeric Inhibitors of HIV Reverse Transcriptase” (ACS Med Chem Lett, 2013).
Active and inactive are the calls of the source. No cut-off for these calls is given here.

Assays:
[1] = target: Human immunodeficiency virus type 1 reverse transcriptase (Human immunodeficiency virus 1) (UniProt Q72547); experiment: Binding affinity to HIV-1 6His-tagged reverse transcriptase p66/p51 assessed as compound incorporation into D23/D36 primer/template at 50 uM after 60 mins by PAGE analysis
Procedure, shortened: (§1)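 Single-turnover incorporation by HIV-1 RT of the chimeric triphosphate as substrate, using radiolabeled D23/D36 primer/template (template base pairs with TTP). Reactions are sampled at a 0 time point, and a negative control lacks Mg2+. Products are resolved by gel electrophoresis to detect an elongated primer band. A mispaired D23/D36B primer/template (dC opposite template dGMP) serves as a comparison.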

[2] = target: Human immunodeficiency virus type 1 reverse transcriptase (Human immunodeficiency virus 1) (UniProt Q72547); experiment: Binding affinity to HIV-1 6His-tagged reverse transcriptase p66/p51 assessed as compound incorporation into D23/D36 primer/template at 50 uM after 60 mins by PAGE analysis in presence of MgCl2; procedure, shortened: as §1
[3] = target: Human immunodeficiency virus type 1 reverse transcriptase (Human immunodeficiency virus 1, UniProt Q72547); experiment: Inhibition of HIV-1 6His-tagged reverse transcriptase p66/p51-mediated TTP incorporation into D23/D36 primer/template preincubated for 15 mins followed by D23/D36 primer/template and TTP addition measured after 15 mins by PAGE analysis
Procedure, shortened: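 Steady-state competition assay measuring inhibition of HIV-1 RT-catalysed TTP incorporation opposite template A into radiolabeled D23/D36 primer/template. Products are resolved on gel across increasing inhibitor concentrations, with a reference NNRTI positive control at 250 nM. Percent RT activity loss is plotted against inhibitor concentration to derive IC50.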

[4] = target: Human immunodeficiency virus type 1 reverse transcriptase (Human immunodeficiency virus 1) (UniProt Q72547); experiment: Ratio of d4T IC50 to compound IC50 for HIV-1 6His-tagged reverse transcriptase p66/p51
[5] = Selectivity index, ratio of CC50 for human MT2 cells to EC50 for HIV1 3B; format: toxicity, cell-based; settings: read-out: Ratio CC50/EC50
[6] = system: Human immunodeficiency virus 1; experiment: Ratio of d4T EC50 to compound EC50 for HIV1 3B infected in human MT2 cells; format: functional
[7] = (§2) Cytotoxicity against human MT2 cells after 5 days by MTT assay; format: cell-based; settings: MT2 cells
Procedure, shortened: (§3)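 MT-2 cells infected with HIV-1 IIIB are read by MTT assay following a previously published protocol. Inhibition of viral replication gives EC50, and the cytotoxicity read-out gives CC50.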

[8] = system: Human immunodeficiency virus 1; experiment: Antiviral activity against HIV1 3B infected in human MT2 cells after 5 days by MTT assay; format: functional, organism-based
Procedure, shortened: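 HIV-1 IIIB replication in MT-2 cell culture, with MTT read-out following a previously published protocol. The nucleoside form was tested. d4T and ddC (NRTI) and TMC120 (NNRTI) were run alongside as positive controls.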

[9] = system: MT2; experiment: as §2; format: cell-based; settings: mt2, 120 h; procedure, shortened: as §3

Structure (SMILES)	Activity [2]	IC50 [3] [nM]	Ratio IC50 [4]	selectivity ratio [5]	Ratio EC50 [6]	CC50 at 120 h [7] [nM]	also measured
Cc1cc(C#CCCCCCCCC(=O)NCc2cn([C@H]3C[C@H](O)[C@@H](COP(=O)(O)OP(=O)(O)OP(=O)(O)O)O3)c(=O)[nH]c2=O)cc(C)c1Oc1ccnc(Nc2ccc(C#N)cc2)n1	Active	6	2000				Activity [1]: inactive
Cc1cc(C#CCCCCCCCC(=O)NCc2cn([C@H]3C[C@H](O)[C@@H](CO)O3)c(=O)[nH]c2=O)cc(C)c1Oc1ccnc(Nc2ccc(C#N)cc2)n1				18	30		
Cc1cn([C@H]2C=C[C@@H](CO)O2)c(=O)[nH]c1=O [STAVUDINE]						2200	EC50 ([8]; Human immunodeficiency virus 1, 3B, MT2, 120 h): 3600 nM
Cc1cc(C#CCCCCCCCC(=O)NCc2cn([C@H]3C[C@H](O)[C@@H](CO[PH](=O)O)O3)c(=O)[nH]c2=O)cc(C)c1Oc1ccnc(Nc2ccc(C#N)cc2)n1	inactive	4.3	3000	27	16		Activity [9]: Toxic; Activity [8]: Active
Nc1ccn([C@H]2CC[C@@H](CO)O2)c(=O)n1 [ZALCITABINE]						4000	
Cc1cc(C)c(Nc2ccnc(Nc3ccc(C#N)cc3)n2)c(C)c1 [DAPIVIRINE]						1900	
